In assay [1] the test system is HeLa. Nature of the assay: Antiviral activity was measured against Hela cells injected with rhinovirus 1A. Format: functional, Homo sapiens. In a few lines: (§1)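 Rhinovirus spectrum in Hela cells: infected cultures were kept 3 days at 33 °C, stained with crystal violet and examined microscopically for cytopathic effect. The end point was 50% inhibition.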
The next assay concerns Enterovirus. In words: Antiviral activity against rhinovirus 1A using plaque-inhibition assay. It is filed as functional. The settings on record: read-out: ED50 (the source's name). The method in brief:
(§2)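 Plaque reduction: confluent monolayers were infected with 100-200 PFU. Hela (Ohio) cells were used for rhinoviruses 10 and 1A and coxsackieviruses B4 and A9, CV-1 for poliovirus type 1 Mahoney, and LLC-MK2 for enterovirus 70. Cells were overlaid with 2.0% agar in MEM plus 4% FBS containing serial compound concentrations. Incubation was 37 °C for polio/coxsackie and 33 °C for rhino/enterovirus, with a neutral red (0.004%) second overlay. ED50 was taken from the dose-response curve.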

Assay [2] relates to CV-1. Nature of the assay: Compound was evaluated for its failure of virucidal activity in poliovirus infected CV-1 cells at 50 ug/mL. virus titer 7.4*10e7 PFU/mL. It is filed as functional, Cercopithecidae.
Assay [3] concerns HeLa. In words: Antiviral activity was measured against Hela cells injected with coxsackie virus type A9. Format: functional, Homo sapiens. In a few lines:
as §2

Assay [4] relates to CV-1. In words: Compound was evaluated for its failure of virucidal activity in poliovirus infected CV-1 cells at 0.5 ug/mL. virus titer 6.6*10e7 PFU/mL. Format: functional, Cercopithecidae.
A further assay deals with Poliovirus 1. Nature of the assay: microbe, parasite or virus in culture. The settings on record: Enterovirus C; read-out: ED50 (the source's name). It is filed as functional.
In assay [5] the test system is CV-1. In words: Compound was evaluated for its failure of virucidal activity in poliovirus infected CV-1 cells at 5 ug/mL. virus titer 7.1*10e7 PFU/mL. It is filed as functional, Cercopithecidae.
Assay [6] relates to HeLa. In words: Antiviral activity was measured against Hela cells injected with rhinovirus 19. It is filed as functional, Homo sapiens. The method in brief:
as §1

The test system of assay [7] is HeLa. In words: Antiviral activity was measured against Hela cells injected with rhinovirus 26. It is filed as functional, Homo sapiens. The method in brief: as §1
The subject of assay [8] is HeLa. In words: Antiviral activity was measured against Hela cells injected with rhinovirus 10. Format: functional, Homo sapiens. The method in brief: as §1
Assay [9] has as its system HeLa. In words: Antiviral activity was measured against Hela cells injected with coxsackie virus type B4. Format: functional, Homo sapiens. The method in brief: as §2
Assay [10] concerns CV-1. In words: Chemotherapeutic index in CV-1 cells (chemotherapeutic index=50% cytotoxic dose/50% effective dose). Format: functional, Cercopithecidae. In a few lines: (§3)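 Index = 50% cytotoxic dose / 50% plaque-inhibition dose. For cytotoxicity, 200 cells/mL in suspension were mixed with 10% FBS MEM carrying serial compound dilutions and incubated 7 days at 37 °C under 5% CO2. Colonies were stained with 1% crystal violet and counted, and the 50% cytotoxic dose was read from the dose-response curve.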

Assay [11] deals with CV-1. Nature of the assay: Compound was evaluated for chemotherapeutic index in CV-1 cells (chemotherapeutic index=50% cytotoxic dose/50% effective dose). Format: functional, Cercopithecidae. The method in brief: as §3
Assay [12] relates to CV-1. In words: Effect on time of addiction in poliovirus infected CV-1 cells treated with 1 ug/mL of compound at 1 h. virus titer 3.6*10e8. It is filed as functional, Cercopithecidae.
In assay [13] the test system is CV-1. Nature of the assay: Effect on time of addiction in poliovirus infected CV-1 cells treated with 1 ug/mL of compound at 4 h. virus titer 3.1*10e9. Format: functional, Cercopithecidae.
The subject of assay [14] is CV-1. In words: Compound was evaluated for its failure of virucidal activity in poliovirus infected CV-1 cells at 0.5 ug/mL. virus titer 6.4*10e7 PFU/mL. Format: functional, Cercopithecidae.
For the next assay, the system named is LLC-MK2. In words: Antiviral activity was measured against LLC-MK2 cells injected with enterovirus 70. It is filed as functional, Cercopithecidae. The method in brief: as §2
Assay [15] deals with CV-1. In words: Effect on time of addiction in poliovirus infected CV-1 cells treated with 1 ug/mL of compound at 0 h. virus titer 4.8*10e8. It is filed as functional, Cercopithecidae.
Assay [16] relates to CV-1. In words: Compound was evaluated for its failure of virucidal activity in poliovirus infected CV-1 cells at 5 ug/mL. virus titer 7.6*10e7 PFU/mL. Format: functional, Cercopithecidae.
Assay [17] concerns CV-1. In words: Effect on time of addiction in poliovirus infected CV-1 cells treated with 1 ug/mL of compound at 2 h. virus titer 5.0*10e8. Format: functional, Cercopithecidae.
The test system of assay [18] is CV-1. In words: Effect on time of addiction in poliovirus infected CV-1 cells treated with 1 ug/mL of compound at 3 h. virus titer 1.6*10e9. Format: functional, Cercopithecidae.
Assay [19] relates to CV-1. Nature of the assay: Effect on time of addiction in poliovirus infected CV-1 cells treated with 1 ug/mL of compound at 5 h. virus titer 4.3*10e9. It is filed as functional, Cercopithecidae.

The structures appear in SMILES notation. ≈ marks a conversion by molar mass, not a printed value.

For orientation: Inhibition means the relative decrease from the control value, in per cent. `CN(C)S(=O)(=O)Nc1ccc(C(=O)Nc2ccc(Br)cc2)cc1`: the ED50 in the assay on HeLa [1] stood at 0.68 µg/mL (≈ 1.71 µM); with HeLa [3], 5.2 µg/mL (≈ 13.1 µM); in the assay with HeLa [6], 0.6 µg/mL (≈ 1.51 µM); with HeLa [7], 0.68 µg/mL (≈ 1.71 µM); in the assay on HeLa [8], 0.42 µg/mL (≈ 1.05 µM); in the assay with HeLa [9] it was 4 µg/mL (≈ 10 µM). Also, the EC50 came out at 0.26 µg/mL (≈ 0.653 µM) in the assay on Enterovirus and 0.3 µg/mL (≈ 0.753 µM) in the assay with Poliovirus 1. For the same compound, the results for the Inhibition in the assay with CV-1 [2], with CV-1 [4] and in the assay on CV-1 [5] were 0%, 12% and 0%, respectively. Further, the Chemotherapeutic index in the assay on CV-1 [10] turned out to be 600.

On to `CN(C)S(=O)(=O)Nc1cccc(/C(=N/O)c2cccc(N)c2)c1`, for which the EC50 in the assay with Poliovirus 1 turned out to be 0.7 µg/mL (≈ 2.09 µM). The compound also returned a Chemotherapeutic index with CV-1 [11] of 66.

Take `CN(C)S(=O)(=O)Nc1ccc(C(=O)NCCCCc2ccccc2)cc1`: the ED50 amounted to 0.12 µg/mL (≈ 0.32 µM) in the assay with HeLa [1]; 0.4 µg/mL (≈ 1.07 µM) in the assay with HeLa [3]; 0.7 µg/mL (≈ 1.86 µM) in the assay with LLC-MK2; 0.12 µg/mL (≈ 0.32 µM) with HeLa [6]; 0.13 µg/mL (≈ 0.346 µM) in the assay with HeLa [7]; 0.09 µg/mL (≈ 0.24 µM) with HeLa [8]. This compound came in with an ED50 in the assay with HeLa [9] of 0.42 µg/mL (≈ 1.12 µM). The EC50 with Enterovirus turned out to be 0.13 µg/mL (≈ 0.346 µM); in the assay on Poliovirus 1 it was 0.09 µg/mL (≈ 0.24 µM). For the same compound, the Inhibition with CV-1 [2] stood at 0%; with CV-1 [12], 91.2%; in the assay with CV-1 [13], 24.4%; with CV-1 [14] it was 10%; with CV-1 [15], 88.3%; in the assay with CV-1 [16], 3%. Also, the Inhibition in the assay on CV-1 [17] is on record as 87.8%; with CV-1 [18], 61%; in the assay on CV-1 [19], 0%. This compound gave a Chemotherapeutic index in the assay with CV-1 [10] of 18.

For the origin of these results see ChEMBL document CHEMBL1123419, “Synthesis and antiviral activity of sulfonamidobenzophenone oximes and sulfonamidobenzamides” (1986).
